Calls of active or inactive are those of the source. The calls are words filed in the database; no cut-off is given here.
Key:
Sarcoma-180 [1] = assay: Antitumor activity against mouse Sarcoma 180 cells allografted in CD1 mouse at 40 mg/kg, ip qd administered shortly post implantation continued for 8 days relative to vehicle-treated control; format: functional, organism-based; set-up: dose 40 mg/kg
Procedure, shortened: (§1)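 Compounds dissolved or suspended in H2O, given ip as 1.0 mL shortly after tumor implantation, then daily to eight doses in total. Mice killed 8 days after implantation; tumors excised and weighed. Mean tumor weight of treated mice (T) compared with that of H2O-treated controls (C), expressed as C/T index.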

Sarcoma-180 [2] = assay: Antitumor activity against mouse Sarcoma 180 cells allografted in CD1 mouse at 100 mg/kg, ip qd administered shortly post implantation continued for 8 days relative to vehicle-treated control; format: functional, organism-based; set-up: dose 100 mg/kg; procedure, shortened: as §1
Sarcoma-180 [3] = assay: Antitumor activity against mouse Sarcoma 180 cells allografted in CD1 mouse at 20 mg/kg, ip qd administered shortly post implantation continued for 8 days relative to vehicle-treated control; format: functional, organism-based; set-up: dose 20 mg/kg; procedure, shortened: as §1
Sarcoma-180 [4] = assay: Antitumor activity against mouse Sarcoma 180 cells allografted in CD1 mouse at 200 mg/kg, ip qd administered shortly post implantation continued for 8 days relative to vehicle-treated control; format: functional, organism-based; set-up: dose 200 mg/kg; procedure, shortened: as §1
Sarcoma-180 [5] = assay: Antitumor activity against mouse Sarcoma 180 cells allografted in CD1 mouse at 3.12 to 800 mg/kg, ip qd administered shortly post implantation for 8 days relative to vehicle-treated control; format: functional, organism-based
Mus musculus [6] = assay: Toxicity in mouse in po dosed CD1 mouse assessed as leukopenia administered once daily starting shortly post implantation continued for 8 days relative to vehicle-treated control; format: organism-based; conditions: in vivo, 192 h
Mus musculus [7] = assay: Toxicity in mouse in po dosed CD1 mouse assessed as change in body weight administered once daily starting shortly post implantation continued for 8 days relative to vehicle-treated control; format: organism-based; conditions: in vivo, 192 h
Sarcoma-180 [8] = assay: Antitumor activity against mouse Sarcoma 180 cells allografted in CD1 mouse at 25 mg/kg, ip qd administered shortly post implantation continued for 8 days relative to vehicle-treated control; format: functional, organism-based; set-up: dose 25 mg/kg; procedure, shortened: as §1
Sarcoma-180 [9] = assay: Antitumor activity against mouse Sarcoma 180 cells allografted in CD1 mouse at 50 mg/kg, ip qd administered shortly post implantation continued for 8 days relative to vehicle-treated control; format: functional, organism-based; set-up: dose 50 mg/kg; procedure, shortened: as §1
Sarcoma-180 [10] = assay: Antitumor activity against mouse Sarcoma 180 cells allografted in CD1 mouse at 12.5 mg/kg, ip qd administered shortly post implantation continued for 8 days relative to vehicle-treated control; format: functional, organism-based; set-up: dose 12.5 mg/kg; procedure, shortened: as §1

| SMILES | Activity (Sarcoma-180 [2]) | Activity (Sarcoma-180 [4]) | also measured |
| --- | --- | --- | --- |
| C[C@H]1O[C@@H]2[C@@H](Oc3nc(N)c(F)c[n+]32)[C@@H]1O | Active | Active | Activity (Sarcoma-180 [1]): Active; Activity (Sarcoma-180 [3]): inactive |
| C[C@@H]1O[C@@H](n2cc(F)c(=O)[nH]c2=O)[C@H](O)[C@@H]1O | inactive |  |  |
| C[C@H]1O[C@@H](n2cc(F)c(=O)[nH]c2=O)[C@@H](O)[C@H]1O | inactive |  |  |
| C[C@H]1O[C@@H](n2cc(F)c(N)nc2=O)[C@@H](O)[C@@H]1O | inactive |  |  |
| C=C1O[C@@H](n2cc(F)c(=O)[nH]c2=O)[C@H](O)[C@@H]1O | inactive |  |  |
| C[C@H]1O[C@@H](n2cc(F)c(=O)[nH]c2=O)[C@@H](O)[C@@H]1O | inactive |  |  |
| C[C@H]1O[C@@H](n2cc(F)c(=O)[nH]c2=O)[C@H](O)[C@@H]1O [DOXIFLURIDINE] | Active | Active | Activity (Sarcoma-180 [5]): Active; Activity (Mus musculus [6]): Toxic; Activity (Mus musculus [7]): Toxic; Activity (Sarcoma-180 [8]): Active; Activity (Sarcoma-180 [9]): Active; Activity (Sarcoma-180 [10]): inactive |
| C[C@H]1O[C@@H](n2cc(F)c(N)nc2=O)[C@H](O)[C@@H]1O | Active | Active | Activity (Sarcoma-180 [8]): Active; Activity (Sarcoma-180 [9]): Active; Activity (Sarcoma-180 [10]): inactive |
| C[C@H]1O[C@@H](n2ccc(=O)[nH]c2=O)[C@H](O)[C@@H]1O |  | inactive |  |
| C[C@H]1O[C@@H]2[C@@H](Oc3nc(=O)c(F)cn32)[C@@H]1O |  | inactive |  |
| C[C@H]1O[C@@H](n2cc(F)c(N)nc2=O)[C@H]2O[C@H]21 |  | inactive |  |
| O=c1[nH]c(=O)n([C@H]2C[C@H](O)[C@@H](CO)O2)cc1F [FLOXURIDINE] |  |  | Activity (Mus musculus [6]): Toxic; Activity (Mus musculus [7]): Toxic |
| C[C@H]1O[C@@H](n2ccc(N)nc2=O)[C@H](O)[C@@H]1O |  | inactive |  |
| C[C@H]1O[C@@H](n2cc(F)c(=O)[nH]c2=O)[C@@H]2OC(C)(C)O[C@@H]21 |  | inactive |  |
